Laboratory results as given in ChEMBL document CHEMBL1255404, “Spread of OXA-48-encoding plasmid in Turkey and beyond” (2010).
Values after ≈ are worked out from the molar mass of the structure shown.

What was measured:
Format in all cases: functional
Escherichia coli [1] = test: Antimicrobial activity against Escherichia coli isolate J53 harboring p3A containing beta-lactamase OXA-48 located within transposon Tn1999 by Etest method
Method in brief: (§1)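 β-Lactam MICs read with Etest strips. Strains are E. coli J53 recipient and J53 transconjugants carrying OXA-48-positive plasmids recovered from clinical enterobacterial isolates.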

Escherichia coli [2] = test: Antimicrobial activity against Escherichia coli isolate J53 harboring pEnc1 containing beta-lactamase OXA-48 located within transposon Tn1999 by Etest method; method in brief: as §1
Escherichia coli [3] = test: Antimicrobial activity against Escherichia coli isolate J53 harboring p6A containing beta-lactamase OXA-48 located within transposon Tn1999 by Etest method; method in brief: as §1
Escherichia coli [4] = test: Antimicrobial activity against Escherichia coli isolate J53 harboring pBb containing beta-lactamase OXA-48 located within transposon Tn1999.2 by Etest method; method in brief: as §1
Escherichia coli [5] = test: Antimicrobial activity against Escherichia coli isolate J53 harboring p4A containing beta-lactamase OXA-48 located within transposon Tn1999 by Etest method; method in brief: as §1
Klebsiella pneumoniae [6] = test: Antimicrobial activity against Klebsiella pneumoniae isolate KpL expressing beta-lactamase OXA-48 by Etest method
Escherichia coli [7] = test: Antimicrobial activity against Escherichia coli isolate J53 harboring pI-2 containing beta-lactamase OXA-48 located within transposon Tn1999.2 by Etest method; method in brief: as §1
Klebsiella pneumoniae [8] = test: Antimicrobial activity against Klebsiella pneumoniae isolate KpBIC expressing beta-lactamase OXA-48 by Etest method
Method in brief: (§2)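 MICs of β-lactams read from Etest strips. The test organisms are carbapenem-resistant, OXA-48-positive clinical Enterobacteriaceae isolates recovered from Turkey, Lebanon, Egypt, France and Belgium.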

Escherichia coli [9] = test: Antimicrobial activity against Escherichia coli isolate J53 harboring pEcA containing beta-lactamase OXA-48 located within transposon Tn1999.2 by Etest method; method in brief: as §1
Klebsiella pneumoniae [10] = test: Antimicrobial activity against Klebsiella pneumoniae isolate Kp7A expressing beta-lactamase OXA-48 by Etest method; method in brief: as §2
Klebsiella pneumoniae [11] = test: Antimicrobial activity against Klebsiella pneumoniae isolate KpBEL expressing beta-lactamase OXA-48 by Etest method; method in brief: as §2
Escherichia coli [12] = test: Antimicrobial activity against Escherichia coli isolate J53 harboring p7A containing beta-lactamase OXA-48 located within transposon Tn1999 by Etest method; method in brief: as §1
Klebsiella pneumoniae [13] = test: Antimicrobial activity against Klebsiella pneumoniae isolate Kp3A expressing beta-lactamase OXA-48 by Etest method; method in brief: as §2
Escherichia coli [14] = test: Antimicrobial activity against Escherichia coli isolate J53 harboring pBEL containing beta-lactamase OXA-48 located within transposon Tn1999.2 by Etest method; method in brief: as §1
Escherichia coli [15] = test: Antimicrobial activity against Escherichia coli isolate J53 harboring pL containing beta-lactamase OXA-48 located within transposon Tn1999.2 by Etest method; method in brief: as §1
Escherichia coli [16] = test: Antimicrobial activity against Escherichia coli isolate TOP10 harboring pPR containing beta-lactamase and TEM-101 by Etest method
Method in brief: (§3)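 β-Lactam MICs read with Etest strips. Strains are E. coli TOP10 host and TOP10 transformants made with plasmid DNA extract when conjugation failed. Transformants were selected on LB agar with ticarcillin 50 μg/ml.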

Escherichia coli [17] = test: Antimicrobial activity against Escherichia coli isolate J53 harboring pI-1 containing beta-lactamase OXA-48 located within transposon Tn1999.2 by Etest method; method in brief: as §1
Escherichia coli [18] = test: Antimicrobial activity against Escherichia coli isolate J53 harboring pE containing beta-lactamase OXA-48 located within transposon Tn1999.2 by Etest method; method in brief: as §1
Escherichia coli [19] = test: Antimicrobial activity against Escherichia coli isolate J53 harboring pCF containing beta-lactamase OXA-48 located within transposon Tn1999 by Etest method; method in brief: as §1
Escherichia coli [20] = test: Antimicrobial activity against Escherichia coli isolate J53 harboring p5A containing beta-lactamase OXA-48 located within transposon Tn1999 by Etest method; method in brief: as §1
Escherichia coli [21] = test: Antimicrobial activity against Escherichia coli isolate J53 harboring pEnc2 containing beta-lactamase OXA-48 located within transposon Tn1999 by Etest method; method in brief: as §1
Klebsiella pneumoniae [22] = test: Antimicrobial activity against Klebsiella pneumoniae isolate Kp4A expressing beta-lactamase OXA-48 and CTX-M-15 by Etest method
Klebsiella pneumoniae [23] = test: Antimicrobial activity against Klebsiella pneumoniae isolate Kp11978 expressing beta-lactamase OXA-48, SHV-2a and TEM-1 by Etest method
Escherichia coli [24] = test: Antimicrobial activity against Escherichia coli isolate J53 harboring pA-1 containing beta-lactamase OXA-48 located within transposon Tn1999 by Etest method; method in brief: as §1
Enterobacter cloacae [25] = test: Antimicrobial activity against Enterobacter cloacae isolate 1 expressing beta-lactamase OXA-48 and SHV-5 by Etest method
Klebsiella pneumoniae [26] = test: Antimicrobial activity against Klebsiella pneumoniae isolate Kp6A expressing beta-lactamase OXA-48 and TEM-150 by Etest method
Klebsiella pneumoniae [27] = test: Antimicrobial activity against Klebsiella pneumoniae isolate KpE expressing beta-lactamase OXA-48 and CTX-M-15 by Etest method
Enterobacter cloacae [28] = test: Antimicrobial activity against Enterobacter cloacae isolate 2 expressing beta-lactamase OXA-48 and SHV-5 by Etest method
Klebsiella pneumoniae [29] = test: Antimicrobial activity against Klebsiella pneumoniae isolate Kp5A expressing beta-lactamase OXA-48 and SHV-5 by Etest method
Escherichia coli [30] = test: Antimicrobial activity against Escherichia coli isolate TOP10 harboring pBIC containing beta-lactamase OXA-48 located within transposon Tn1999.2 by Etest method; method in brief: as §3
Providencia rettgeri = test: Antimicrobial activity against Providencia rettgeri isolate expressing beta-lactamase OXA-48 and TEM-101 by Etest method
Escherichia coli [31] = test: Antimicrobial activity against Escherichia coli isolate J53 by Etest method; method in brief: as §1
Escherichia coli [32] = test: Antimicrobial activity against Escherichia coli isolate TOP10 by Etest method; method in brief: as §3
Escherichia coli [33] = test: Antimicrobial activity against Escherichia coli isolate A expressing beta-lactamase OXA-48 and TEM-150 by Etest method
Klebsiella pneumoniae [34] = test: Antimicrobial activity against Klebsiella pneumoniae isolate KpB expressing OXA-48 and CTX-M-15 by Etest method
Citrobacter freundii = test: Antimicrobial activity against Citrobacter freundii isolate expressing beta-lactamase OXA-48 by Etest method
Klebsiella pneumoniae [35] = test: Antimicrobial activity against Klebsiella pneumoniae isolate KpI-2 expressing beta-lactamase OXA-48 and CTX-M-15 by Etest method
Klebsiella pneumoniae [36] = test: Antimicrobial activity against Klebsiella pneumoniae isolate KpI-1 expressing beta-lactamase OXA-48 and CTX-M-15 by Etest method

Compound | MIC (Escherichia coli [1]) [µg/mL] | MIC (Escherichia coli [2]) [µg/mL] | MIC (Escherichia coli [3]) [µg/mL] | MIC (Escherichia coli [4]) [µg/mL] | MIC (Escherichia coli [5]) [µg/mL] | MIC (Klebsiella pneumoniae [6]) [µg/mL] | MIC (Escherichia coli [7]) [µg/mL] | MIC (Klebsiella pneumoniae [8]) [µg/mL] | MIC (Escherichia coli [9]) [µg/mL] | MIC (Klebsiella pneumoniae [10]) [µg/mL] | MIC (Klebsiella pneumoniae [11]) [µg/mL] | MIC (Escherichia coli [12]) [µg/mL] | MIC (Klebsiella pneumoniae [13]) [µg/mL] | MIC (Escherichia coli [14]) [µg/mL] | MIC (Escherichia coli [15]) [µg/mL] | MIC (Escherichia coli [17]) [µg/mL] | MIC (Escherichia coli [18]) [µg/mL] | MIC (Escherichia coli [19]) [µg/mL] | MIC (Escherichia coli [20]) [µg/mL] | MIC (Escherichia coli [21]) [µg/mL] | other results
C[C@H]1[C@H](NC(=O)/C(=N\OC(C)(C)C(=O)O)c2csc(N)n2)C(=O)N1S(=O)(=O)O [AZTREONAM] | 0.06 (≈ 0.138 µM) | 0.06 (≈ 0.138 µM) | 0.06 (≈ 0.138 µM) | < 0.12 | 0.06 (≈ 0.138 µM) | 0.06 (≈ 0.138 µM) | 0.06 (≈ 0.138 µM) | 0.06 (≈ 0.138 µM) | 0.06 (≈ 0.138 µM) | 0.06 (≈ 0.138 µM) | 0.06 (≈ 0.138 µM) | 0.06 (≈ 0.138 µM) | 0.06 (≈ 0.138 µM) | 0.06 (≈ 0.138 µM) | 0.06 (≈ 0.138 µM) | 0.06 (≈ 0.138 µM) | 0.06 (≈ 0.138 µM) | 0.06 (≈ 0.138 µM) | 0.06 (≈ 0.138 µM) | 0.06 (≈ 0.138 µM) | MIC (Escherichia coli [16]): 0.06 µg/mL (≈ 0.138 µM)
C[C@@H](O)[C@H]1C(=O)N2C(C(=O)O)=C(S[C@@H]3CN[C@H](C(=O)N(C)C)C3)[C@H](C)[C@H]12 [MEROPENEM] | 0.12 (≈ 0.313 µM) | 0.094 (≈ 0.245 µM) | 0.094 (≈ 0.245 µM) | 0.12 (≈ 0.313 µM) | 0.094 (≈ 0.245 µM) |  | 0.094 (≈ 0.245 µM) | 0.5 (≈ 1.3 µM) | 0.19 (≈ 0.495 µM) | > 32 | 0.5 (≈ 1.3 µM) | 0.12 (≈ 0.313 µM) | > 32 | 0.5 (≈ 1.3 µM) | 0.19 (≈ 0.495 µM) | 0.094 (≈ 0.245 µM) | 2 (≈ 5.22 µM) | 0.12 (≈ 0.313 µM) | 0.094 (≈ 0.245 µM) | 0.12 (≈ 0.313 µM) | MIC (Klebsiella pneumoniae [22]): > 32 µg/mL; MIC (Klebsiella pneumoniae [23]): 64 µg/mL (≈ 167 µM); MIC (Escherichia coli [24]): 0.25 µg/mL (≈ 0.652 µM); MIC (Enterobacter cloacae [25]): 0.5 µg/mL (≈ 1.3 µM); MIC (Klebsiella pneumoniae [26]): > 32 µg/mL; MIC (Klebsiella pneumoniae [27]): 2 µg/mL (≈ 5.22 µM); MIC (Enterobacter cloacae [28]): 0.75 µg/mL (≈ 1.96 µM); MIC (Klebsiella pneumoniae [29]): > 32 µg/mL; MIC (Escherichia coli [30]): 0.5 µg/mL (≈ 1.3 µM); MIC (Providencia rettgeri): > 32 µg/mL; MIC (Escherichia coli [31]): 0.06 µg/mL (≈ 0.156 µM); MIC (Escherichia coli [16]): 0.25 µg/mL (≈ 0.652 µM); MIC (Escherichia coli [32]): 0.06 µg/mL (≈ 0.156 µM); MIC (Escherichia coli [33]): 24 µg/mL (≈ 62.6 µM); MIC (Klebsiella pneumoniae [34]): 32 µg/mL (≈ 83.4 µM); MIC (Citrobacter freundii): > 32 µg/mL
C[C@@H](O)[C@H]1C(=O)N2C(C(=O)O)=C(SCCNC=N)C[C@H]12 [IMIPENEM ANHYDROUS] | 0.75 (≈ 2.51 µM) | 0.5 (≈ 1.67 µM) | 0.38 (≈ 1.27 µM) | 0.5 (≈ 1.67 µM) | 0.38 (≈ 1.27 µM) | > 16 | 0.5 (≈ 1.67 µM) | 0.5 (≈ 1.67 µM) | 0.75 (≈ 2.51 µM) | > 32 | 0.75 (≈ 2.51 µM) | 0.75 (≈ 2.51 µM) | > 32 | 0.75 (≈ 2.51 µM) | 4 (≈ 13.4 µM) | 0.5 (≈ 1.67 µM) | 2 (≈ 6.68 µM) | 0.75 (≈ 2.51 µM) | 0.38 (≈ 1.27 µM) | 0.75 (≈ 2.51 µM) | MIC (Klebsiella pneumoniae [22]): > 32 µg/mL; MIC (Klebsiella pneumoniae [23]): 64 µg/mL (≈ 214 µM); MIC (Klebsiella pneumoniae [35]): 24 µg/mL (≈ 80.2 µM); MIC (Escherichia coli [24]): 2 µg/mL (≈ 6.68 µM); MIC (Enterobacter cloacae [25]): 0.5 µg/mL (≈ 1.67 µM); MIC (Klebsiella pneumoniae [26]): > 32 µg/mL; MIC (Klebsiella pneumoniae [27]): 2 µg/mL (≈ 6.68 µM); MIC (Enterobacter cloacae [28]): 0.75 µg/mL (≈ 2.51 µM); MIC (Klebsiella pneumoniae [29]): > 32 µg/mL; MIC (Escherichia coli [30]): 0.5 µg/mL (≈ 1.67 µM); MIC (Providencia rettgeri): > 32 µg/mL; MIC (Klebsiella pneumoniae [36]): 24 µg/mL (≈ 80.2 µM); MIC (Escherichia coli [33]): 24 µg/mL (≈ 80.2 µM); MIC (Klebsiella pneumoniae [34]): 16 µg/mL (≈ 53.4 µM); MIC (Citrobacter freundii): > 32 µg/mL
